STEP block = STEP phosphatase inhibitors, primary screen, biochemical, fluorescence intensity, uHTS | Tyrosine-protein phosphatase non-receptor type 5 (Homo sapiens), P54829 | recombinant STEP, OMFP fluorogenic substrate | inhibition, % at 20 µM | 0.25% of 360,000 active | AID 588621, 2011;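 active means inhibition at 20 µM, scaled per plate between control wells, above about 37%, limit read from the data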;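 further: 0% = DMSO with enzyme and substrate and 100% = substrate only without enzyme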
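System: STEP (striatal-enriched tyrosine phosphatase) enzyme, cell-free; medium: Bis-Tris pH 6.0 buffer with DTT, detergent; dosing: 20 µM, 1% DMSO; times: reaction 20 min, ambient temperature; detection: fluorescence, 480/540 nm; read-out basis: normalized % inhibition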
SUMO1 PPI mod = modulators of SUMO1 protein-protein interactions, primary screen, biochemical, uHTS. Small ubiquitin-related modifier 1 (Homo sapiens), P63165. SUMO1 binding to a labelled peptide, TR-FRET, 1 h. AID 602429, 2012. 0.33% of 360,000 active. inhibition, % at 20 µM; in the data active means inhibition above about 37%
Target sequence (P63165 whole entry, looked up): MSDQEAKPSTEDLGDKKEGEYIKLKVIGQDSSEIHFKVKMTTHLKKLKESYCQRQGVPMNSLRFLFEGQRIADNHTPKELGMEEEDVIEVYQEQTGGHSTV
NadD block = inhibitors of S. aureus NadD, primary screen, biochemical, colorimetric, uHTS. Nicotinate-nucleotide adenylyltransferase NadD (Staphylococcus aureus N315). purified NadD enzyme, colorimetric absorbance read-out. inhibition, % at 20 µM. 0.78% of 360,000 active. AID 602399, 2012; in the data active means inhibition above about 26%
Scp-1 inhibitor = Scp-1 phosphatase inhibitors, primary screen, biochemical, colorimetric, uHTS | Carboxy-terminal domain RNA polymerase II polypeptide A small phosphatase 1 (Homo … | Recombinant Scp1, phosphopeptide, malachite green phosphate absorbance | inhibition, % at 20 µM | 0.88% of 340,000 active | AID 493091, 2011;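 active means inhibition above about 50% at 20 µM, limit read from the data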;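 further: plate controls were DMSO wells with enzyme for no effect and wells lacking enzyme for full effect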
Target sequence (Q9GZU7 76-261 limits assumed): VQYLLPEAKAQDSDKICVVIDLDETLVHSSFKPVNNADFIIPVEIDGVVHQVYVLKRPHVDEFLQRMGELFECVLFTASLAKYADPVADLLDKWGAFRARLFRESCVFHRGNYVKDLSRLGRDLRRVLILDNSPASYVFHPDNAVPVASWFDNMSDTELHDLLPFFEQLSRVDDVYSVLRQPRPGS
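Material – SCP-1 phosphatase catalytic domain, residues 76-261 · Buffer or medium – Acidic Tris acetate buffer with magnesium and detergent · Also added – Phospho 17-mer peptide substrate · Compound – single 20 µM dose, 1% DMSO · Times – 45 min room-temperature reaction, 5 min colour, 30 min stabiliser · Technique – Phosphate-binding colour reagent, absorbance read at 630 nm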
DNMT1 inh = human DNMT1 methyltransferase inhibitors, primary screen, biochemical, molecular beacon, fluorescence, HinP1I cleavage, uHTS | DNA (cytosine-5)-methyltransferase 1 (Homo sapiens), P26358 | 0.83% of 360,000 active | inhibition (reported as % activation of signal), % at 10 µM | AID 588458, 2011; in the data active means inhibition above about 50%
LMPTP inh = LMPTP phosphatase inhibitors, primary screen, biochemical, fluorescence intensity, uHTS; AID 651560, 2012; Low molecular weight phosphotyrosine protein phosphatase (Homo sapiens), P24666; inhibition, % at 20 µM; recombinant LMPTP-A, OMFP fluorogenic substrate; 0.22% of 360,000 active;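 active means compounds that cut the enzyme signal by at least half of the control window in the single-dose screen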;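 further: plate controls were DMSO wells with enzyme plus substrate for no effect and substrate without enzyme for full effect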
Target sequence (P24666 whole entry, looked up): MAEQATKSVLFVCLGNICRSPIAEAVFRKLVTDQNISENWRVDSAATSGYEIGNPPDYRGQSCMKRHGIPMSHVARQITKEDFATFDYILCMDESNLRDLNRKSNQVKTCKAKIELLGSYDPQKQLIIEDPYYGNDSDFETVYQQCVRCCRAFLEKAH
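Test system: LMPTP-A, protein tyrosine phosphatase of low molecular weight; Input: 0.625 nM enzyme; Incubation: 50 min dark incubation at room temperature; Signal: endpoint fluorescence intensity from OMFP dephosphorylation; Read-out basis: % inhibition versus control wells.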
Beacon interf DR = spectral interference with molecular beacon fluorescence, dose response, artefact control for DNMT1 inhibitor project, biochemical, fluorescent molecular beacon | IC50, µM | 200 tested, under 10 active | spectral interference counter-screen | shares compounds with DNMT1 inh; call rule not given here
DNMT1 confirm = DNMT1 methyltransferase inhibitor retest, confirmation, biochemical, molecular beacon, fluorescence, single concentration; shares compounds with DNMT1 inh; DNMT1 molecular beacon HinP1I cleavage; inhibition, % at 10 µM; 8% of 2,300 active; AID 602385, 2012;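 active means average inhibition of at least 30% in the single-concentration confirmation test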
DNMT1 interf = beacon fluorescence artifact counter-screen | shares compounds with DNMT1 inh | DNMT1 molecular beacon spectral interference counterscreen, fluorescence 485/520 | activation (fluorescence interference), % at 10 µM | 1% of 2,300 active | AID 602387;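 active means activation of at least 30% at 10 µM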;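 further: DNMT1 catalytic domain with a HinP1I cleavage step and a FAM/dabcyl DNA beacon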
* = called active by the depositor; / = no result given. Hits are enriched below; roughly 2.4% of the tested compounds scored in any of these assays.

SMILES	STEP block	SUMO1 PPI mod	NadD block	Scp-1 inhibitor	DNMT1 inh	LMPTP inh	DNMT1 confirm	DNMT1 interf	others
Cc1ccc(NC(=O)Cn2cnc(C(=O)Nc3ccc(C)c(C)c3)n2)cc1C	1	-3	3	4	52*	-1	2	3
CC(C)c1cc(N2CCN(C(=O)c3ccco3)CC2)n2c(nc3ccccc32)c1C#N	1	4	6	6	3	2	/	/
CC(C)C[C@H](NC(=O)NCCC1=CCCCC1)C(=O)O	-5	0	-1	-4	1	-2	/	/
CCOc1ccc(CCNC(=O)COC(=O)c2c(C)nn(-c3ccccc3)c2C)cc1OCC	-2	5	2	-8	1	0	/	/
CCN(C(=O)c1cc2c(=O)[nH]c3ccc(C)cc3c2s1)c1ccccc1F	3	18	-6	3	63*	-2	-1	-2
O=C(COC(=O)CCN1C(=O)/C(=C\C=C\c2ccccc2)SC1=S)Nc1ccc(Br)cc1	3	-3	11	-15	67*	4	3	5
CCOc1ccccc1-n1nnnc1SCC(=O)NC(=O)NCc1ccco1	-15	5	-1	48	60*	11	1	5
O=P1(O)CC2=C(CC=CC2)C1	-2	-4	1	/	-1	-1	/	/
O=C(CCNS(=O)(=O)c1cccs1)N1CCc2ccccc2C1	-1	1	-4	-7	-10	-2	/	/
CCOC(=O)CCCCC(=O)NC(CO)C(=O)NC (stereo unspecified)	0	0	6	-6	59*	0	2	5
CC(C)(C)c1ccc(/C=N/NC(=O)C2CCCC2)cc1	-2	-7	-3	-2	77*	2	1	2
Cc1ccc2nc(NC(=O)/C=C/c3ccc4c(c3)OCO4)sc2c1	10	-1	16	6	56*	8	2	-4
CCOc1ccc(C(C)(C)C)cc1S(=O)(=O)N1CC(C)OC(C)C1 (stereo unspecified)	0	-2	10	1	2	1	/	/
Nn1c(SCc2ccc(F)cc2)nnc1-c1ccncc1	-3	0	-2	-7	6	-1	/	/
Cc1cc2oc3ccc(NCCCn4ccnc4)cc3c(=O)c2cc1C	1	19	28	-4	56*	1	1	1
CN(C)S(=O)(=O)c1ccc(C(=O)OCC(=O)N2CC3(C)CC2CC(C)(C)C3)cc1 (stereo unspecified)	-1	8	8	-5	1	0	/	/
O=C(NCCNc1cc(Cl)ccc1[N+](=O)[O-])c1ccco1	0	-28	-2	-10	2	1	/	/
O=C1NC(=Nc2ccccc2)S/C1=C/c1cccnc1	10	-16	-2	39	2	3	/	/
Clc1nc2ccccc2cc1/C=N/Nc1nc2ccccc2[nH]1	6	-9	10	-10	55*	5	2	-7
Cc1c(C)c2ccc(OCC(=O)N[C@@H](Cc3ccccc3)C(=O)O)cc2oc1=O	-2	8	5	-1	-2	0	/	/
C=CCNC(=O)COC(=O)CCC(=O)c1cccs1	-3	1	-2	-1	64*	-1	3	2
Cc1cccc(C=CC(=O)c2ccccc2)c1	1	-1	-5	-5	4	2	/	/
O=C(Nc1ccc2oc(-c3ccccc3F)nc2c1)c1cncc(Br)c1	14	0	9	47	62*	32	2	2
Cc1ccc(C)c(OCCn2nnc3ccccc32)c1	-1	7	-8	-4	8	0	/	/
O=C(CCc1ccc(S(=O)(=O)N2CCOCC2)cc1)OCc1nc2ccccc2s1	-1	2	3	-2	99*	-1	8	8
SMILES	STEP block	SUMO1 PPI mod	NadD block	Scp-1 inhibitor	DNMT1 inh	LMPTP inh	DNMT1 confirm	DNMT1 interf	others
CCN(CC)c1ccc2cc(-c3nnc(-c4ccccc4)o3)c(=O)oc2c1	-109	-15	17	-14	102*	-2	88*	134*
O=C1NN(c2ccccc2)C(=O)/C1=C/c1ccc(Sc2cccc3ccccc23)o1	1	20	4	1	66*	3	69*	-2	Beacon interf DR=>99
COc1ccccc1OCCSc1nc2ccccc2n1CCC(=O)O	-1	9	0	9	10	-1	/	/
N#C/C(=C\c1ccncc1)c1nc2ccccc2[nH]1	1	-13	-1	-8	-3	0	/	/
NC(=O)CSc1nc2scc(-c3ccco3)c2c(=O)n1-c1ccccc1	4	13	10	-2	50*	47	3	1
Cc1ccc(NC(=O)c2nc[nH]c2C(=O)NCCCNC(=O)c2[nH]cnc2C(=O)Nc2ccc(C)cc2)cc1	-2	2	10	-2	59*	0	8	0
Cc1ccc(CNC(=O)c2nnn(CC(=O)Nc3cc(C)cc(C)c3)c2N)cc1	-2	3	3	-1	56*	14	-2	0
Cc1ccc(S(=O)(=O)NCCSCc2ccco2)cc1	2	-4	-4	2	-5	0	/	/
O=C(COC(=O)c1ccc(Br)o1)Nc1ccc2c(c1)OCCO2	-3	-1	-6	-3	-2	-1	/	/
CCc1ccc(/C=N/NC(=O)c2cc(C3CC3)nc3ccccc23)s1	-1	-3	-2	-4	-2	1	/	/
CCC(C)NC(=O)c1ccc(CS(=O)(=O)c2ccc(OC)cc2)o1 (stereo unspecified)	1	-3	-6	-12	1	0	/	/
